Measurements as given in ChEMBL document CHEMBL1141410, “Eremophilane-type sesquiterpene derivatives from the roots of Ligularia lapathifolia” (J Nat Prod, 2007).

Experiments:
Assay type in all cases: cell-based
HepG2 = experiment: Cytotoxicity against human HEPG2 cells after 48 hrs by MTT colorimetric assay; settings: HepG2, 48 h
In short: (§1)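 Cells maintained in RPMI-1640 with 10% heat-inactivated FBS, penicillin and streptomycin at 37 °C, 5% CO2; exponentially growing cells seeded at 1 × 10^5 cells/mL, treated after 24 h at 0.1–100 or 0.15–150 mg/L, six replicate wells per point. After 48 h, MTT added for 4 h at 37 °C, then 10% SDS–0.01 M HCl overnight; A570 read, cytotoxicity % versus untreated cells.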

[1] = Cytotoxicity against human MGC803 cells after 48 hrs by MTT colorimetric assay; settings: MGC-803, 48 h; in short: as §1
CCRF S-180 = experiment: Cytotoxicity against mouse S180 cells after 48 hrs by MTT colorimetric assay; settings: CCRF S-180, 48 h; in short: as §1

| SMILES | IC50 (HepG2) [µM] | IC50 [1] [µM] | IC50 (CCRF S-180) [µM] |
| --- | --- | --- | --- |
| C/C=C(/C)C(=O)OC1CC[C@@H]2CC(=O)C(C(C)C(=O)OC)=C[C@]2(C)C1C(=O)OC (stereo not given in full) | > 100 | > 100 | > 100 |
| CO[C@]12C[C@H]3CCC=C4C(=O)O[C@@H](C1=C(C)C(=O)O2)[C@]43C | 12.7 | > 100 | 73.1 |
| CCO[C@]12C[C@H]3CCC=C4C(=O)O[C@@H](C1=C(C)C(=O)O2)[C@]43C | 40.5 | 53.9 | 36.6 |
| COC(=O)C1=CCC[C@@H]2CC(C(C)=O)=C[C@]12C | 46.5 | 35.4 | 19.9 |
| CC1=C2[C@@H]3OC(=O)C4=CCC[C@H](C[C@]2(O)OC1=O)[C@@]43C | > 100 | > 100 | > 100 |
